Measurements from ChEMBL document CHEMBL1137912, “Novel isoxazole carboxamides as growth hormone secretagogue receptor (GHS-R) antagonists” (Bioorg Med Chem Lett, 2004).

Biological target: T1, Growth hormone secretagogue receptor type 1 (Homo sapiens, UniProt Q92847)
Assay: Binding affinity to displace [125I]ghrelin from cloned human GHS-R expressed in CHO-K cells was determined (Kd of ghrelin is 0.4 nM)
Format: cell-based

T1 sequence (Q92847 whole entry): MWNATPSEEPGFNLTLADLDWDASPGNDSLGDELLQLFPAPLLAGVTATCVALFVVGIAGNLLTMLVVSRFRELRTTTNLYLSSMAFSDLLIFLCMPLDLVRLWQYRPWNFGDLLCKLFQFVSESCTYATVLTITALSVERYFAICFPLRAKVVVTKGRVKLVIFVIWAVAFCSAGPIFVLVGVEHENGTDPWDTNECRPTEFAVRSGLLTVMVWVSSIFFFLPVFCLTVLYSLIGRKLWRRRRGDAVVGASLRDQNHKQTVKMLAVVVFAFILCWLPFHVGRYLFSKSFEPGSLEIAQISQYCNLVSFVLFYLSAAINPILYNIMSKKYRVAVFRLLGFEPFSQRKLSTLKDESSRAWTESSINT

| IC50 [nM] | Structure (SMILES) |
| --- | --- |
| 130 | CCN(CC)c1ccc(NC(=O)c2c(-c3c(Cl)cccc3Cl)noc2C)cc1 |

Biological target: T1, Growth hormone secretagogue receptor type 1
Assay: Ability to inhibit ghrelin induced increase in intracellular [Ca2+] in CHO-K cells was determined by FLIPR assay
Format: functional, cell-based
Procedure, shortened: (§1)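 Antagonist mode in CHO-K cells stably expressing human GHS-R, grown to confluency overnight. Cells were loaded with Fluo-4 AM plus probenecid in DPBS for 1–3h in the dark at room temperature, then washed. Compound was added in 0.1% BSA/4% DMSO DPBS and read for 3min. Ghrelin was then added and read a further 3min at ex 488/em 520nm. IC50 from sigmoidal fit.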

| Structure (SMILES) | IC50 [nM] |
| --- | --- |
| CCN(CC)c1ccc(NC(=O)c2c(-c3c(Cl)cccc3Cl)noc2C(C)C)cc1 | 861 |
| CCN(CC)[C@H]1CC[C@H](NC(=O)c2c(-c3c(Cl)cccc3Cl)noc2CCC2CCCO2)CC1 (some centres not stated) | 103 |
| CCN(CC)c1ccc(NC(=O)c2c(-c3c(Cl)cccc3Cl)noc2CCc2cccc3c2OCO3)cc1 | 564 |
| CCc1onc(-c2c(Cl)cccc2Cl)c1C(=O)Nc1ccc(N(CC)CC)cc1 | 319 |
| CCCc1onc(-c2c(Cl)cccc2Cl)c1C(=O)Nc1ccc(N(CC)CC)cc1 | 492 |
| CCN(CC)c1ccc(NC(=O)c2c(-c3c(Cl)cccc3Cl)noc2CCC2CCCCO2)cc1 (configuration not stated) | 102 |
| CCN(CC)c1ccc(NC(=O)c2c(-c3c(Cl)cccc3Cl)noc2CCc2ccccc2OC)cc1 | 714 |
| CCN(CC)c1ccc(NC(=O)c2c(-c3c(Cl)cccc3Cl)noc2C)cc1 | 180 |
| CCN(CC)c1ccc(NC(=O)c2c(-c3c(Cl)cccc3Cl)noc2CCC2CCOCC2)cc1 | 146 |
| CCN(CC)c1ccc(NC(=O)c2c(-c3c(Cl)cccc3Cl)noc2CCCO)cc1 | 308 |
| CCN(CC)[C@H]1CC[C@H](NC(=O)c2c(-c3c(Cl)cccc3Cl)noc2CCN2CCCCC2=O)CC1 | 190 |
| CCN(CC)c1ccc(NC(=O)c2c(-c3c(Cl)cccc3Cl)noc2CN2CCCC2=O)cc1 | 98 |
| CCN(CC)c1ccc(NC(=O)c2c(-c3c(Cl)cccc3Cl)noc2CCOC)cc1 | 115 |

Other lines, results leading:

| IC50 [nM] | Structure (SMILES) |
| --- | --- |
| 18 | CCN(CC)c1ccc(NC(=O)c2c(-c3c(Cl)cccc3Cl)noc2CCN2CCCC2=O)cc1 |
| 19 | CCN(CC)c1ccc(NC(=O)c2c(-c3c(Cl)cccc3Cl)noc2CCC2OCCCO2)cc1 |
| 57 | CCN(CC)[C@H]1CC[C@H](NC(=O)c2c(-c3c(Cl)cccc3Cl)noc2C)CC1 |
| 93 | CCN(CC)c1ccc(NC(=O)c2c(-c3c(Cl)cccc3Cl)noc2CCc2ccc3c(c2)OCO3)cc1 |
| 8 | CCN(CC)c1ccc(NC(=O)c2c(-c3c(Cl)cccc3Cl)noc2CCN2CCCCC2=O)cc1 |
| 15 | CCN(CC)c1ccc(NC(=O)c2c(-c3c(Cl)cccc3Cl)noc2CCN2C(=O)CCC2(C)C)cc1 |
| 57 | CCN(CC)c1ccc(NC(=O)c2c(-c3c(Cl)cccc3Cl)noc2CCC2CCCO2)cc1 (configuration not stated) |
| 54 | CCN(CC)[C@H]1CC[C@H](NC(=O)c2c(-c3c(Cl)cccc3Cl)noc2CCc2ccc3c(c2)OCO3)CC1 |
| 10 | CCN(CC)c1ccc(NC(=O)c2c(-c3c(Cl)cccc3Cl)noc2CCN2CCN(C)C2=O)cc1 |
| 19 | CCN(CC)c1ccc(NC(=O)c2c(-c3c(Cl)cccc3Cl)noc2CCN(C)C(C)=O)cc1 |
| 56 | CCN(CC)c1ccc(NC(=O)c2c(-c3c(Cl)cccc3Cl)noc2CCC2OCCO2)cc1 |

Biological target: T1, Growth hormone secretagogue receptor type 1
Assay: Ability to inhibit ghrelin induced increase in intracellular [Ca2+] in CHO-K cells
Format: functional, cell-based
Procedure, shortened: as §1

| IC50 [nM] | Structure (SMILES) |
| --- | --- |
| 3 | CCN(CC)[C@H]1CC[C@H](NC(=O)c2c(-c3c(Cl)cccc3Cl)noc2CCC2OCCCO2)CC1 |

Biological target: T1, Growth hormone secretagogue receptor type 1
Assay: Ability to displace [125I]ghrelin from cloned human GHS-R expressed in CHO-K cells was determined (Kd of ghrelin is 0.4 nM)
Format: cell-based

| Structure (SMILES) | IC50 [nM] |
| --- | --- |
| CCN(CC)c1ccc(NC(=O)c2c(-c3c(Cl)cccc3Cl)noc2C(C)C)cc1 | 150 |
| CCN(CC)[C@H]1CC[C@H](NC(=O)c2c(-c3c(Cl)cccc3Cl)noc2CCC2CCCO2)CC1 (some centres not stated) | 194 |
| CCN(CC)c1ccc(NC(=O)c2c(-c3c(Cl)cccc3Cl)noc2CCc2cccc3c2OCO3)cc1 | 162 |
| CCN(CC)[C@H]1CC[C@H](NC(=O)c2c(-c3c(Cl)cccc3Cl)noc2CCC2OCCCO2)CC1 | 87 |
| CCc1onc(-c2c(Cl)cccc2Cl)c1C(=O)Nc1ccc(N(CC)CC)cc1 | 147 |
| CCCc1onc(-c2c(Cl)cccc2Cl)c1C(=O)Nc1ccc(N(CC)CC)cc1 | 131 |
| CCN(CC)c1ccc(NC(=O)c2c(-c3c(Cl)cccc3Cl)noc2CCC2CCCCO2)cc1 (configuration not stated) | 39 |
| CCN(CC)c1ccc(NC(=O)c2c(-c3c(Cl)cccc3Cl)noc2CCc2ccccc2OC)cc1 | 389 |
| CCN(CC)c1ccc(NC(=O)c2c(-c3c(Cl)cccc3Cl)noc2CCC2CCOCC2)cc1 | 29 |
| CCN(CC)c1ccc(NC(=O)c2c(-c3c(Cl)cccc3Cl)noc2CCCO)cc1 | 132 |
| CCN(CC)[C@H]1CC[C@H](NC(=O)c2c(-c3c(Cl)cccc3Cl)noc2CCN2CCCCC2=O)CC1 | 139 |
| CCN(CC)c1ccc(NC(=O)c2c(-c3c(Cl)cccc3Cl)noc2CN2CCCC2=O)cc1 | 122 |
| CCN(CC)c1ccc(NC(=O)c2c(-c3c(Cl)cccc3Cl)noc2CCOC)cc1 | 110 |

Next, values leading:

| IC50 [nM] | Structure (SMILES) |
| --- | --- |
| 18 | CCN(CC)c1ccc(NC(=O)c2c(-c3c(Cl)cccc3Cl)noc2CCN2CCCC2=O)cc1 |
| 6 | CCN(CC)c1ccc(NC(=O)c2c(-c3c(Cl)cccc3Cl)noc2CCC2OCCCO2)cc1 |
| 53 | CCN(CC)[C@H]1CC[C@H](NC(=O)c2c(-c3c(Cl)cccc3Cl)noc2C)CC1 |
| 47 | CCN(CC)c1ccc(NC(=O)c2c(-c3c(Cl)cccc3Cl)noc2CCc2ccc3c(c2)OCO3)cc1 |
| 9 | CCN(CC)c1ccc(NC(=O)c2c(-c3c(Cl)cccc3Cl)noc2CCN2CCCCC2=O)cc1 |
| 39 | CCN(CC)c1ccc(NC(=O)c2c(-c3c(Cl)cccc3Cl)noc2CCN2C(=O)CCC2(C)C)cc1 |
| 57 | CCN(CC)c1ccc(NC(=O)c2c(-c3c(Cl)cccc3Cl)noc2CCC2CCCO2)cc1 (configuration not stated) |
| 32 | CCN(CC)[C@H]1CC[C@H](NC(=O)c2c(-c3c(Cl)cccc3Cl)noc2CCc2ccc3c(c2)OCO3)CC1 |
| 21 | CCN(CC)c1ccc(NC(=O)c2c(-c3c(Cl)cccc3Cl)noc2CCN2CCN(C)C2=O)cc1 |
| 34 | CCN(CC)c1ccc(NC(=O)c2c(-c3c(Cl)cccc3Cl)noc2CCN(C)C(C)=O)cc1 |
| 25 | CCN(CC)c1ccc(NC(=O)c2c(-c3c(Cl)cccc3Cl)noc2CCC2OCCO2)cc1 |

Biological target: Growth hormone secretagogue receptor type 1 (Rattus norvegicus, UniProt O08725)
Assay: Inhibitory concentration against rat Growth hormone secretagogue receptor

Chain of Growth hormone secretagogue receptor type 1 (Rattus norvegicus, UniProt O08725) (O08725 whole entry): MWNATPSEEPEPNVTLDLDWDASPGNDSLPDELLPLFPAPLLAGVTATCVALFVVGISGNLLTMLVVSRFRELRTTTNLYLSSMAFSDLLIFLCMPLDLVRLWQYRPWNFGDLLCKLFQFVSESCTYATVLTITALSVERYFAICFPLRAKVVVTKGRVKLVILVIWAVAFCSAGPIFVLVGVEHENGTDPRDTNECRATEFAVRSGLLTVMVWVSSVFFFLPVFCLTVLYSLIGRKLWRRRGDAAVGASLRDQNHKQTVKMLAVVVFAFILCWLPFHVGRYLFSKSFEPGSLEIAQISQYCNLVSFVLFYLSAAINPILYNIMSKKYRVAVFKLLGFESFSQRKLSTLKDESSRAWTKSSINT

| IC50 [nM] | Structure (SMILES) |
| --- | --- |
| 12 | CCN(CC)[C@H]1CC[C@H](NC(=O)c2c(-c3c(Cl)cccc3Cl)noc2CCc2ccc3c(c2)OCO3)CC1 |

Biological target: Growth hormone secretagogue receptor type 1 (Mus musculus, UniProt Q99P50)
Assay: Inhibitory concentration against mouse Growth hormone secretagogue receptor

Chain of Growth hormone secretagogue receptor type 1 (Mus musculus, UniProt Q99P50) (Q99P50 whole entry): as the sequence (O08725 whole entry) above, with P30S, A249S counted along it

| IC50 [nM] | Structure (SMILES) |
| --- | --- |
| 7 | CCN(CC)[C@H]1CC[C@H](NC(=O)c2c(-c3c(Cl)cccc3Cl)noc2CCc2ccc3c(c2)OCO3)CC1 |
